This is an account of results in ChEMBL document CHEMBL1130341, “Novel indole-2-carboxamide and cycloalkeno[1,2-b]indole derivatives. Structure-activity relationships for high inhibition of human LDL peroxidation” (J Med Chem, 1997).

Test [1] can be described thus: Tested for inhibition of copper induced lipid peroxidation in human low density lipoproteins (LDL). It is filed as functional. The procedure, abridged:
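LDL isolated by ultracentrifugation from pooled plasma of healthy normolipidemic human donors. Oxidation driven by copper for 3 h at 24 °C. Compounds in DMSO added just before oxidation, at 10 concentrations from 10^-7 to 10^-3 M, in duplicate. TBARS measured by the Yagi method. IC50 by linear regression; also given as an activity ratio versus probucol.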

Test [2] in a line: Activity ratio versus Probucol in lipid peroxidation. It is filed as functional. The procedure, abridged:
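LDL isolated by ultracentrifugation from pooled plasma of healthy normolipidemic human donors. Compounds were added in DMSO just before copper-induced oxidation (3 h, 24 °C). Ten concentrations from 10^-7 to 10^-3 M were tested in duplicate. Read-out was TBARS inhibition (Yagi method), and IC50 came from linear regression. Activity was expressed as a ratio versus probucol to correct for LDL batch variation.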

For test [3], the species on record is Bos taurus. The test is described as follows: Inhibitory concentration against protection of bovine endothelial cells against cytotoxicity of oxidised LDL. Type of test: functional. Conditions: Endothelial cell. The procedure, abridged:
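Cells kept 48 h in the presence of oxidized LDL, washed twice with PBS. Viability read by MTT (250 µg mL^-1 in phenol red-free RPMI, 2 h, 37 °C), solubilized in DMSO, OD 540 nm, expressed as % of cells grown without oxidized LDL. Six concentrations, five assays each; IC50 by linear regression.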

For test [4], the species on record is Rattus norvegicus. Kind of test: Inhibitory concentration against KCL-induced rat thoracic contraction. Type of test: functional. The procedure, abridged: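 Isolated rat aorta contracted with hyperpotassic solution (KCl 60 mM). Inhibition of contraction measured at eight concentrations, 10^-8 to 3 × 10^-5 M, each in duplicate, on two separate preparations. IC50 obtained from the concentration-response curve by linear regression. Flunarizine as reference.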

Test [5] concerns Endothelial cell. Kind of test: Inhibitory concentration against 15-lipoxygenase, by inhibiting 15-HETE production by human umbilical vein endothelial cells (HUVEC) stimulated by calcium ionophore A 23187 at concentration of 10e-5 M. It is filed as cell-based. The procedure, abridged: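 HUVEC (isolated) preincubated 15 min at 37 °C with compound at 10^-5 M in DMSO, in triplicate; stimulated with calcium ionophore A 23187 (5 × 10^-6 M in DMSO).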

As for `CN(C(=O)c1cc2cc(O)ccc2n1C)c1ccccc1`, 0.2 µM corresponded to half-maximal inhibition in test [1] (IC50). The Ratio in test [2] was 10.
In test [1], `CN(C(=O)c1cc2cc(O)ccc2n1C)c1cccc(Br)c1` came in with an IC50 of 0.8 µM. Moreover, in test [2], the Ratio turned out to be 2.5.
For `CCCCCCCCN(C(=O)c1cc2cc(O)ccc2[nH]1)c1ccccc1`, in that order: 10 µM and 0.3.
For `COc1ccc2c(c1)cc(C(=O)N(C)c1ccccc1)n2C` the same measures were 90 µM and 0.02.
For `COc1ccc(CN2CCN(C(=O)c3cc4cc(O)ccc4[nH]3)CC2)c(OC)c1OC`, in that order: 5 µM and 1.
In test [1], `CCCCCCN(C(=O)c1cc2cc(O)ccc2[nH]1)c1ccccc1` registered an IC50 of 0.1 µM. Besides, the Ratio in test [2] is 10.
For `Cn1c(C(=O)Nc2cccc(Cl)c2)cc2cc(O)ccc21`, in that order: 1 µM and 0.8.
For `CN(C(=O)c1cc2cc(O)ccc2n1C)c1cccc(C(F)(F)F)c1` the same measures were 1 µM and 0.5.
For `O=C(Nc1ccccc1)c1cc2cc(O)ccc2[nH]1` the same measures were 1 µM and 3.
Take `Cn1c2c(c3cc(O)ccc31)CCCCCC2`: the IC50 in test [1] worked out at 0.1 µM. The Ratio in test [2] came to 10.
For `CCCCCCN(C(=O)c1cc2cc(O)ccc2n1C)c1ccccc1` the same measures were 0.2 µM and 5.
As for `Cn1c(C(=O)N2CCN(C(c3ccc(F)cc3)c3ccc(F)cc3)CC2)cc2cc(O)ccc21`, the IC50 in test [3] worked out at 0.14 µM; in test [1], 0.6 µM; in test [4], 1.5 µM. Also, the Ratio in test [2] amounted to 5.
In test [1], `CN(C(=O)c1cc2cc(O)ccc2n1C)c1cccc(Cl)c1` displayed an IC50 of less than 0.1 µM. Also, the Ratio in test [2] was greater than 20.
With `Cn1c2c(c3cc(O)ccc31)CCCCC2`, it took 0.1 µM to reach half-maximal inhibition in test [1] (IC50). The inhibition in test [5] was found to be 62%.
Turning to `COc1cccc(N(C)C(=O)c2cc3cc(OC)ccc3n2C)c1`, it took 200 µM to reach half-maximal inhibition in test [1] (IC50). In addition, the Ratio in test [2] was 0.01.
For `CN(C(=O)c1cc2cc(O)ccc2[nH]1)c1ccccc1` the same measures were 1 µM and 1.
For `COc1cc(NC(=O)c2cc3cc(O)ccc3[nH]2)cc(OC)c1OC`, in that order: 0.8 µM and 3.8.
For `COc1ccc2[nH]c(C(=O)N(C)c3ccccc3)cc2c1`, in that order: greater than 1000 µM and less than 0.001.
Take `CCCCCCCCN(C(=O)c1cc2cc(SCC)ccc2[nH]1)c1ccccc1`: the IC50 in test [1] amounted to 100 µM. Further, the Ratio in test [2] came out at 0.03.
For `Cn1c(C(=O)Nc2ccccc2)cc2cc(O)ccc21` the same measures were 0.9 µM and 0.3.
As for `COc1ccc2[nH]c3c(c2c1)CCCC3`, half-maximal inhibition in test [1] (IC50) required 1 µM. In addition, the Ratio in test [2] is 3.
In test [1], `CC(C)(Sc1cc(C(C)(C)C)c(O)c(C(C)(C)C)c1)Sc1cc(C(C)(C)C)c(O)c(C(C)(C)C)c1` [PROBUCOL] had an IC50 of 5 µM. This counts as single-digit micromolar.
In turn, `CCSc1ccc2c(c1)c1c(n2C)CCCC1` yielded an IC50 in test [1] of 20 µM. Moreover, the Ratio in test [2] turned out to be 0.1.
For `Oc1ccc2[nH]c3c(c2c1)CCCCCC3` the same measures were 0.5 µM and 2.
For `Cn1c2c(c3cc(O)ccc31)CCCC2` the same measures were 0.6 µM and 3.
For `COc1ccc2[nH]c(C(=O)Nc3ccccc3)cc2c1`, in that order: 0.9 µM and 2.2.
In the case of `CCCCN(C(=O)c1cc2cc(O)ccc2n1C)c1ccccc1`, the IC50 in test [1] stood at 1 µM. The Ratio in test [2] is 3.
